# Results published in ChEMBL document CHEMBL5058577, “EUbOPEN Chemogenomics Library 2 (Multiplex)” (2022).
# Test system: U2OS
# Test: Multiplex assay against U2OS
# Type: toxicity, cell-based
# Conditions: human
# Method in brief: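 Live cells carried four stains from seeding: Hoechst33342, BioTracker Green Microtubule Cytoskeleton Dye, MitoTracker Red and Annexin V Alexa Fluor 680. They were imaged on a CQ1 microscope at 37°C and 5% CO2 after compound addition. Using CellPathfinder machine-learning gating, cells were split into Hoechst high-intensity objects or normal cells, normal cells into healthy, pyknosed or fragmented nuclei, and pyknosed cells into mitotic or apoptotic; tubulin, mitochondrial-mass and membrane-permeability phenotypes are per cents of healthy-nucleus cells.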
# [1] = 12 h, 1 µM, compound concentration 1 uM, replicate 1
# [2] = 12 h, 1 µM, compound concentration 1 uM, replicate 2
# [3] = 12 h, 10 µM, compound concentration 10 uM, replicate 1
# [4] = 12 h, 10 µM, compound concentration 10 uM, replicate 2
# [5] = 24 h, 1 µM, compound concentration 1 uM, replicate 1
# [6] = 24 h, 1 µM, compound concentration 1 uM, replicate 2
# [7] = 24 h, 10 µM, compound concentration 10 uM, replicate 1
# [8] = 24 h, 10 µM, compound concentration 10 uM, replicate 2
# [9] = 48 h, 1 µM, compound concentration 1 uM, replicate 1
# [10] = 48 h, 1 µM, compound concentration 1 uM, replicate 2
# [11] = 48 h, 10 µM, compound concentration 10 uM, replicate 1
# [12] = 48 h, 10 µM, compound concentration 10 uM, replicate 2
compound,measurement,setting,value
O=c1ccc2ccc(OCCCCN3CCN(c4cccc5sccc45)CC3)cc2[nH]1 [BREXPIPRAZOLE],Population Apoptotic (%),[1],73%
same,Population Fragmented Nuclei (%),[1],23%
same,Population Healthy Nuclei (%),[1],62%
same,Population Hoechst High Intensity Objects (%),[1],6%
same,Population Membrane Permeable-Phenotype (%),[1],40%
same,Population Mitochondria Different-Phenotype (%),[1],19%
same,Population Mitotic Cells (%),[1],26%
same,Population Normal (%),[1],93%
same,Population Pyknosed Nuclei (%),[1],13%
same,Population Tubulin-Different-Phenotype (%),[1],36%
same,Total Cell Count,[1],178
same,Population Apoptotic (%),[2],55%
same,Population Fragmented Nuclei (%),[2],16%
same,Population Healthy Nuclei (%),[2],69%
same,Population Hoechst High Intensity Objects (%),[2],2%
same,Population Membrane Permeable-Phenotype (%),[2],32%
same,Population Mitochondria Different-Phenotype (%),[2],24%
same,Population Mitotic Cells (%),[2],44%
same,Population Normal (%),[2],97%
same,Population Pyknosed Nuclei (%),[2],14%
same,Population Tubulin-Different-Phenotype (%),[2],30%
same,Total Cell Count,[2],126
same,Population Apoptotic (%),[3],86%
same,Population Fragmented Nuclei (%),[3],31%
same,Population Healthy Nuclei (%),[3],27%
same,Population Hoechst High Intensity Objects (%),[3],6%
same,Population Membrane Permeable-Phenotype (%),[3],57%
same,Population Mitochondria Different-Phenotype (%),[3],82%
same,Population Mitotic Cells (%),[3],13%
same,Population Normal (%),[3],93%
same,Population Pyknosed Nuclei (%),[3],41%
same,Population Tubulin-Different-Phenotype (%),[3],83%
same,Total Cell Count,[3],220
same,Population Apoptotic (%),[4],82%
same,Population Fragmented Nuclei (%),[4],21%
same,Population Healthy Nuclei (%),[4],43%
same,Population Hoechst High Intensity Objects (%),[4],9%
same,Population Membrane Permeable-Phenotype (%),[4],53%
same,Population Mitochondria Different-Phenotype (%),[4],90%
same,Population Mitotic Cells (%),[4],17%
same,Population Normal (%),[4],90%
same,Population Pyknosed Nuclei (%),[4],35%
same,Population Tubulin-Different-Phenotype (%),[4],95%
same,Total Cell Count,[4],109
same,Population Apoptotic (%),[5],68%
same,Population Fragmented Nuclei (%),[5],26%
same,Population Healthy Nuclei (%),[5],55%
same,Population Hoechst High Intensity Objects (%),[5],3%
same,Population Membrane Permeable-Phenotype (%),[5],19%
same,Population Mitochondria Different-Phenotype (%),[5],22%
same,Population Mitotic Cells (%),[5],31%
same,Population Normal (%),[5],96%
same,Population Pyknosed Nuclei (%),[5],18%
same,Population Tubulin-Different-Phenotype (%),[5],18%
same,Total Cell Count,[5],181
same,Population Apoptotic (%),[6],66%
same,Population Fragmented Nuclei (%),[6],12%
same,Population Healthy Nuclei (%),[6],67%
same,Population Membrane Permeable-Phenotype (%),[6],22%
same,Population Mitochondria Different-Phenotype (%),[6],28%
same,Population Mitotic Cells (%),[6],33%
same,Population Pyknosed Nuclei (%),[6],19%
same,Population Tubulin-Different-Phenotype (%),[6],16%
same,Total Cell Count,[6],128
same,Population Apoptotic (%),[7],93%
same,Population Fragmented Nuclei (%),[7],30%
same,Population Healthy Nuclei (%),[7],25%
same,Population Hoechst High Intensity Objects (%),[7],13%
same,Population Membrane Permeable-Phenotype (%),[7],47%
same,Population Mitochondria Different-Phenotype (%),[7],67%
same,Population Mitotic Cells (%),[7],6%
same,Population Normal (%),[7],86%
same,Population Pyknosed Nuclei (%),[7],44%
same,Population Tubulin-Different-Phenotype (%),[7],76%
same,Total Cell Count,[7],213
same,Population Apoptotic (%),[8],91%
same,Population Fragmented Nuclei (%),[8],19%
same,Population Healthy Nuclei (%),[8],26%
same,Population Hoechst High Intensity Objects (%),[8],22%
same,Population Membrane Permeable-Phenotype (%),[8],56%
same,Population Mitochondria Different-Phenotype (%),[8],86%
same,Population Mitotic Cells (%),[8],8%
same,Population Normal (%),[8],77%
same,Population Pyknosed Nuclei (%),[8],54%
same,Population Tubulin-Different-Phenotype (%),[8],91%
same,Total Cell Count,[8],112
same,Population Apoptotic (%),[9],64%
same,Population Fragmented Nuclei (%),[9],21%
same,Population Healthy Nuclei (%),[9],61%
same,Population Hoechst High Intensity Objects (%),[9],4%
same,Population Membrane Permeable-Phenotype (%),[9],9%
same,Population Mitochondria Different-Phenotype (%),[9],12%
same,Population Mitotic Cells (%),[9],35%
same,Population Normal (%),[9],95%
same,Population Pyknosed Nuclei (%),[9],16%
same,Population Tubulin-Different-Phenotype (%),[9],8%
same,Total Cell Count,[9],240
same,Population Apoptotic (%),[10],73%
same,Population Fragmented Nuclei (%),[10],22%
same,Population Healthy Nuclei (%),[10],56%
same,Population Hoechst High Intensity Objects (%),[10],2%
same,Population Membrane Permeable-Phenotype (%),[10],34%
same,Population Mitochondria Different-Phenotype (%),[10],31%
same,Population Mitotic Cells (%),[10],26%
same,Population Normal (%),[10],97%
same,Population Pyknosed Nuclei (%),[10],21%
same,Population Tubulin-Different-Phenotype (%),[10],18%
same,Total Cell Count,[10],161
same,Population Apoptotic (%),[11],96%
same,Population Fragmented Nuclei (%),[11],45%
same,Population Healthy Nuclei (%),[11],12%
same,Population Hoechst High Intensity Objects (%),[11],26%
same,Population Membrane Permeable-Phenotype (%),[11],45%
same,Population Mitochondria Different-Phenotype (%),[11],30%
same,Population Mitotic Cells (%),[11],3%
same,Population Normal (%),[11],73%
same,Population Pyknosed Nuclei (%),[11],41%
same,Population Tubulin-Different-Phenotype (%),[11],40%
same,Total Cell Count,[11],215
same,Population Apoptotic (%),[12],100%
same,Population Fragmented Nuclei (%),[12],29%
same,Population Healthy Nuclei (%),[12],14%
same,Population Hoechst High Intensity Objects (%),[12],32%
same,Population Membrane Permeable-Phenotype (%),[12],70%
same,Population Mitochondria Different-Phenotype (%),[12],90%
same,Population Mitotic Cells (%),[12],0%
same,Population Normal (%),[12],67%
same,Population Pyknosed Nuclei (%),[12],56%
same,Population Tubulin-Different-Phenotype (%),[12],90%
same,Total Cell Count,[12],105
